This is a sample that favours compounds with a hit; in the whole collection about 2.1% have one here.
EBI2 antag: EBI2 (human) antagonism; P32249; EBI2 beta-arrestin recruitment, luminescence, 7a,25-OHC stimulated; inhibition, % at 5 µM; hit rate 0.81% among 360,000; AID 651636; in the data active = inhibition above about 38%;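 note: enzyme fragment complementation signal reports receptor beta-arrestin coupling in cells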
Target sequence (P32249 whole entry, looked up, the tested form may be a part): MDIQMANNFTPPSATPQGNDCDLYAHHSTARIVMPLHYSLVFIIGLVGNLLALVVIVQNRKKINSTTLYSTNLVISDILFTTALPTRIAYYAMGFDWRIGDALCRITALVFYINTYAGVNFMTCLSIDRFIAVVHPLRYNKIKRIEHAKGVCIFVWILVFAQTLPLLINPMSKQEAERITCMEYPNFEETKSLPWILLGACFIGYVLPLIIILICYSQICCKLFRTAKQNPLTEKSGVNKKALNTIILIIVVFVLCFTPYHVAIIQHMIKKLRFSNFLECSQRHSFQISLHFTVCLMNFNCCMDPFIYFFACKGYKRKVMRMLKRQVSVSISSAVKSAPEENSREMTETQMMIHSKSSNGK
CXCR6 block: blocks human CXCR6 beta-arrestin recruitment | O00574 | CHO-K1 PathHunter CXCR6 beta-arrestin, luminescence | inhibition, % at 20 µM | hit rate 0.36% among 360,000 | AID 602244; in the data active = inhibition above about 34%, passing the limit was not always enough;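 note: antagonist mode with CXCL16 agonist at 10 nM final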
APJ antagonist: blocks the human apelin receptor APJ; CHO-K1 APJ beta-arrestin complementation, luminescence; inhibition, % at 20 µM; hit rate 0.32% among 330,000;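 active = inhibition above about 40% at 20 µM, limit read from the data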;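 note: cells challenged with 10 nM apelin-13 agonist together with compound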
m5-HT2A agonist: agonists of mouse serotonin 5-HT2A receptor (HTR2A); CHO-K1 mHTR2A beta-arrestin complementation, luminescence; percent of 30 µM serotonin response; activation, % at 7.6 µM; hit rate 0.66% among 360,000;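 active = activation above a run cutoff, the mean activation of all tested compounds plus 3 SD, cut at about 14% in these data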
APJ ag: APJ receptor agonism; P35414; CHO-K1 APJ PathHunter beta-arrestin, luminescence; 0% DMSO wells, 100% apelin; activation, % at 20 µM; hit rate 0.11% among 330,000; AID 2520;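 active = activation more than six SD over the plate average, tested at 20 µM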
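Assay system: engineered CHO-K1 APJ arrestin reporter cells; Amount: 1000 CHO-K1 reporter cells seeded per well; Dosing: one dose, 20 µM compound, 1% DMSO; Times: compound stimulation 90 min at 25 °C, detection 60 min; Measured by: luminescent beta-gal fragment complementation, chemiluminescent substrate; Read-out: APJ–arrestin association signal; Controls: DMSO vs Apelin-13 10 nM.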
CCR6 antag: antagonists of human CCR6 receptor | hit rate 0.49% among 340,000 | inhibition, % at 20 µM | P51684 | CHO-K1 CCR6 PathHunter beta-arrestin, luminescence, CCL20-stimulated;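 active = compounds whose inhibition of the agonist-driven luminescence signal at 20 µM reaches about 50%, limit read from the data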;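 note: cells stimulated with CCL20 at 14 nM final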
Large screens that a line does not name were inactive.

COc1ccc(C(=O)C[n+]2ccc3c(c2)nc(-c2ccc(OC)cc2OC)n3C)cc1	none
O=C(Nc1ccccc1)Nc1ccc(F)cc1F	none
C=CCOc1cccc(CNc2ccc3[nH]c(=O)[nH]c3c2)c1	none
CC12CCC(=O)C=C1CCCC2=O (stereo unspecified)	none (no result: APJ antagonist, APJ ag)
CCC1=NN(C(=O)c2cccc(Br)c2)C(O)(c2ccc(Br)cc2)C1 (stereo unspecified)	CCR6 antag 56
CCOC(=O)c1cnc(-n2nc(C)cc2C)nc1NC(C)c1ccccc1 (stereo unspecified)	EBI2 antag 51.1
OC(CN1CCCCC1)Cn1c2ccccc2c2cc(Br)ccc21 (stereo unspecified)	none
O=[N+]([O-])c1cc(Cl)cc(/C=N/n2cnnc2)c1O	CXCR6 block 31.5
CC(C)c1ccc(/C=C/C(=O)Nc2nc3ccc([N+](=O)[O-])cc3s2)cc1	none
CN1C(=O)/C(=C/c2ccc(O)c([N+](=O)[O-])c2)NC1=S	APJ antagonist 45
COc1cc(/C=C(/C#N)C(=O)NCCc2c[nH]c3ccccc23)ccc1OCc1ccccc1F	CCR6 antag 58
O=C(/C=C/c1cccnc1)/C=C/c1cccnc1	CCR6 antag 59.5 (no result: APJ antagonist, APJ ag)
C[C@H](CO)N1C[C@H](C)[C@@H](CN(C)C(=O)Nc2ccc(C(F)(F)F)cc2)Oc2c(NC(=O)Nc3ccc(C(F)(F)F)cc3)cccc2C1=O	EBI2 antag 43, m5-HT2A agonist 15
CCC1=NN(C(=O)C(=O)Nc2ccc(OC)cc2)C(O)(C(F)(F)F)C1 (stereo unspecified)	none
CCc1ccc(S(=O)(=O)Nc2ccc(-c3ccc4nnc(C)n4n3)cc2)s1	none
CCOP(=O)(OCC)C(Nc1ccc(C(=O)O)cc1)c1ccccc1 (stereo unspecified)	none
N#CC(=C1CCCC1)c1nc(-c2ccccc2)cs1	none
O=C(COc1ccc2ccccc2c1)N1CCCC1	none
CCCN(CC(=O)Nc1ccccc1C)C(=O)c1cc(C)oc1C	none
O=[N+]([O-])c1ccc2nc(NN=Cc3ccc(O)cc3)sc2c1	CXCR6 block 55.4, CCR6 antag 78.0 (no result: APJ antagonist, APJ ag)
C/C=C(\C)CN1CCN(c2ccccc2)CC1	none
COc1ccc(CCn2c(=N)c(C(=O)NCc3ccco3)cc3c(=O)n4ccccc4nc32)cc1	none
Cc1ccc2c(c1)C(=O)C(=O)N2CC(=O)OC(C)C	none
COCCNC(=O)/C(C#N)=C/c1ccc(N2CCOCC2)o1	CXCR6 block 52.1
CNC(CC(=O)c1ccc([N+](=O)[O-])cc1)C(Cl)(Cl)Cl (stereo unspecified)	CXCR6 block 90 (no result: APJ antagonist, APJ ag, CCR6 antag)
CCOC(=O)COc1ccccc1/C=C\[N+](=O)[O-]	CXCR6 block 44.9, CCR6 antag 68.9 (no result: APJ antagonist, APJ ag)
COc1ccccc1C(=O)Nc1nc2cc3c(cc2s1)OCCO3	m5-HT2A agonist 23
O=[N+]([O-])c1cccc(NC(=S)N2CCCC2)c1	none
COC(=O)C1CN(S(=O)(=O)c2ccc(C)cc2)CCN1S(=O)(=O)c1ccc(C)cc1 (stereo unspecified)	EBI2 antag 54.6
NC(=O)c1cc(-c2ccccc2)sc1NC(=O)Cc1ccc(S(=O)(=O)N2CCOCC2)s1	EBI2 antag 49.7
COc1ccc(C(=O)C(C)OC(=O)c2cccc(S(=O)(=O)Nc3cc(Cl)c(OC)cc3OC)c2)cc1 (stereo unspecified)	EBI2 antag 37
CCN1C/C(=C/c2cccc([N+](=O)[O-])c2)C(=O)/C(=C/c2cccc([N+](=O)[O-])c2)C1	CCR6 antag 62 (no result: APJ antagonist, APJ ag)
O=C(Nc1nc(-c2ccccc2)cs1)C1CCCN(S(=O)(=O)c2ccccc2)C1 (stereo unspecified)	CCR6 antag 66
COC1=C(OC)C(=O)C(Sc2ccc3ccccc3c2)=CC1=O	CXCR6 block 72 (no result: APJ antagonist, APJ ag, CCR6 antag)
CCOC(=O)c1ccc(N=Cc2nc(-c3ccccc3)oc2OC(C)=O)cc1	CCR6 antag 50
Cn1c(NC(=O)/C=C/c2ccco2)cc(=O)n(C)c1=O	none
CC(C)N1CCC1(C)C(=O)Nc1nccc2cccnc12 (stereo unspecified)	none (no result: APJ antagonist, APJ ag, CCR6 antag)
CSc1nc2ccc(S(=O)(=O)NC3CCCCC3)cc2s1	none
O=[N+]([O-])c1ccc(C2CCCC/C2=N/O)c([N+](=O)[O-])c1 (stereo unspecified)	none

Compound activity from PubChem.
